In the library only some 1.7% were active in any assay of this set; here they are far more common.
ZTA DNA inh = counter-screen for EBNA-1 inhibitors: inhibitors of Epstein-Barr virus ZTA | ZTA-DNA binding, fluorescence polarization | AID 2234 | actives 0.15% (n = 320,000) | inhibition, % at 11 µM; in the data active means inhibition above about 33%
PP5 inh = PP5 phosphatase inhibitors, primary screen, biochemical, fluorescence; Serine/threonine-protein phosphatase 5 (Homo sapiens), P53041; purified PP5c, OMFP substrate fluorescence; inhibition, % at 6.7 µM; actives 0.18% (n = 320,000); AID 1987, 2009;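 active means inhibition above the campaign's mean inhibition across all tested compounds plus 3 SD, cut at about 9.5% in these data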;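 further: 0% = DMSO only and 100% = 100 µM cantharidin control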
Target sequence (P53041 whole entry, looked up): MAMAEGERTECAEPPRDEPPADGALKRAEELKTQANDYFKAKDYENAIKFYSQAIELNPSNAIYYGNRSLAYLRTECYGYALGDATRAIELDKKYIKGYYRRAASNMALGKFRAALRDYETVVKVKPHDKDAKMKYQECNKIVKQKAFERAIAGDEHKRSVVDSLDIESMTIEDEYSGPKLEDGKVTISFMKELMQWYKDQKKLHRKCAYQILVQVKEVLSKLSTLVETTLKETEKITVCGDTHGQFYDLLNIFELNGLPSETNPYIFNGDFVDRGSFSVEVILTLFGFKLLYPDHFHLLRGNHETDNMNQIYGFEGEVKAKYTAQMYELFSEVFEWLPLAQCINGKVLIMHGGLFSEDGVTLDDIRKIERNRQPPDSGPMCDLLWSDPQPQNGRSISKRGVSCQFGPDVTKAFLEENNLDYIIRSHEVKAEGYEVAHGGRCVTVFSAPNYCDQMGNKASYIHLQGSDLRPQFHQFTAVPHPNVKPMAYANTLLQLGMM
PP1 inh = PP1-alpha phosphatase inhibitors, primary screen, counter-screen for PP5 inhibitor project, biochemical, fluorescence, OMFP substrate, single point | purified PP1alpha | actives 0.9% (n = 320,000) | inhibition, % at 6.7 µM | AID 2235, 2010;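 active means inhibition above the mean inhibition of all tested compounds plus 3 SD, computed separately for each screening campaign, cut at about 15% in these data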
EBNA-1 inh = EBNA-1 DNA-binding inhibitors, primary screen, biochemical, fluorescence polarization; inhibition, % at 14.8 µM; actives 0.34% (n = 300,000); in the data active means inhibition above about 28%
HCV core dimer = inhibitors of HCV core protein dimerization, primary screen, biochemical, TR-FRET, high-throughput | actives 0.33% (n = 300,000) | TR-FRET GST/Flag-core106 dimerization, 1536-well | AID 1899, 2009 | inhibition, % at 5 µM;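 active means inhibition above the mean of all tested compounds plus 3 SD, set per screening campaign, cut at about 45% in these data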
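assay system = GST-tagged and Flag-tagged HCV core protein residues 1-106 | controls = unlabelled core106 and no-GST-core106 wells | incubation = compound-protein-antibody incubation 4 h at 22.5 °C | probe or stimulus = Eu donor and XL665 acceptor anti-tag antibodies | read-out = % inhibition based on acceptor/donor emission ratio | signal = TR-FRET 671 and 617 nm emission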
PP1 confirm = PP1 phosphatase inhibitors, confirmation, biochemical, fluorescence, OMFP substrate, triplicate; shares compounds with PP1 inh; purified PP1alpha; inhibition, % at 6.7 µM; actives 52% (n = 1,900);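 active means mean PP1 inhibition above a set limit taken from the earlier primary screen, cut at about 15% in these data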
PP5 inh counter = PP5 phosphatase inhibition by PP1 hits, confirmation, counter-screen for PP1 inhibitor project, biochemical, fluorescence, triplicate; purified PP5c, OMFP fluorescence; actives 4% (n = 1,900); AID 2360, 2010; inhibition, % at 6.7 µM; shares compounds with PP1 inh;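 active means mean PP5 inhibition over triplicate wells above about 9.5% taken from the earlier PP1 screen, limit read from the data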
* marks the source's active call; other numbers are inactive results; . = no result shown.

SMILES	ZTA DNA inh	PP5 inh	PP1 inh	EBNA-1 inh	HCV core dimer	PP1 confirm	PP5 inh counter
Cc1ccn2c(Nc3ccccc3C)c(-c3ccccn3)nc2c1	-11	4	32*	-3	1	39*	3
O=C(N/N=C/c1cc([N+](=O)[O-])ccc1O)NC12CC3CC(CC(C3)C1)C2	14	5	20*	4	-6	17*	0
COc1ccc(Nc2nc(-c3cc4cccc(OC)c4oc3=O)cs2)cc1	17	1	1	2	15	.	.
CCc1ccc(/C=C/C(=O)c2cc(Br)ccc(=O)c2O)cc1	21	5	12	-9	19	.	.
Cc1cc(Br)ccc1NC(=O)C1C2CCC(O2)C1C(=O)O (stereo not given)	-6	63*	55*	-4	-7	9	16*
CCN(Cc1ccccc1)S(=O)(=O)c1ccc(C(=O)Nc2nnc(C)o2)cc1	-15	3	38*	8	-9	26*	-1
COc1ccc(CN(C)C(=O)c2cccc(NS(=O)(=O)c3ccccc3)c2)cc1F	-21	3	8	-2	-7	.	.
O=C(O)c1ccc(Cl)c(NC(=S)NC(=O)c2ccccc2[N+](=O)[O-])c1	1	-3	18*	11	0	-3	-3
O=C(C1=C(O)C(=O)N(CCN2CCOCC2)C1c1ccc(Br)cc1)c1cc2ccccc2o1 (stereo not given)	12	3	23*	1	15	12	3
S=c1[nH]nc(Cn2cnc3ccccc32)n1-c1ccccc1	4	0	-3	-3	-1	.	.
COc1ccc(/C=C/C(=O)NC(=S)NNC(=O)c2ccco2)cc1	-17	2	8	-4	-2	.	.
C#CCOCCOCCOCCNc1nc(N2CCN(C(=O)CCCCCCCCCCNC(=O)[C@H](CO)n3cc(CCCSC)nn3)CC2)nc(N2CCN(C(=O)CCCCCCCCCCNC(=O)[C@H](CO)n3cc(CCCSC)nn3)CC2)n1	-16	2	30*	-1	27	22*	4
O=c1cc(-c2ccco2)nc(SCc2cccc(Cl)c2)[nH]1	-3	2	18*	-13	4	12	1
CCOc1cc(/C=N/Nc2cc(C)nc(-n3nc(C)cc3C)n2)ccc1O	-8	2	23*	2	2	22*	3
O=S(=O)(c1cccs1)N1CCN(Cc2cccc(F)c2)CC1	0	2	27*	1	7	1	0
CCc1nnc(NC(=O)c2ccc(S(=O)(=O)N(CC)Cc3ccccc3)cc2)o1	-21	-4	36*	1	14	32*	0
COc1ccc2[nH]c3c(c2c1)CCN1C(=O)N([C@@H](C)C(=O)NCc2ccc(C)cc2)C(=O)[C@]31C	8	4	-1	-2	-1	.	.
Cc1cc(C)c2sc(NNC(=O)c3ccc(S(=O)(=O)N4CCc5ccccc5C4)cc3)nc2c1	22	4	24*	6	64*	37*	-2
C/C(CC(=O)Nc1ccc2c(c1)OCCO2)=N\NC(=O)C(=O)Nc1ccccc1C	-7	2	-1	0	-5	.	.
Oc1cccc(C=NCc2ccccc2)c1	-9	-5	-4	-7	-4	.	.
COc1cccc(/C=C/C(=O)OCC(=O)Nc2nnc(-c3ccccc3)o2)c1	1	-2	38*	6	2	25*	-1
Cc1ccc(C(=O)C2=C(O)C(=O)N(Cc3ccco3)C2c2ccc(N(C)C)cc2)o1 (stereo not given)	3	0	14	-4	-4	.	.
CCOc1cc(/C=C(\C#N)C(=O)NCc2cccnc2)ccc1O	8	0	-2	15	-2	.	.
Cc1ccccc1-n1c(SCC(=O)N/N=C/c2c(C)nn(-c3ccccc3)c2C)nc2ccccc2c1=O	5	3	18*	12	22	9	3
COc1cccc2cc(C(=O)C3=C(O)C(=O)N(CCN4CCOCC4)C3c3ccc(C(C)(C)C)cc3)oc12 (stereo not given)	11	4	21*	-7	20	27*	1
SMILES	ZTA DNA inh	PP5 inh	PP1 inh	EBNA-1 inh	HCV core dimer	PP1 confirm	PP5 inh counter
CCOC(=O)C1(Cc2cccc(Cl)c2)CCCN(C(=O)CN2C(=O)CSC2=O)C1 (stereo not given)	-12	1	19*	6	9	-3	-5
COc1ccc(CCC(=O)OCC(=O)Nc2sccc2C(N)=O)cc1	4	1	-4	.	.	.	.
CCc1c(O)nc(SCC(=O)N2CCc3cc(OC)c(OC)cc3[C@@H]2C)[nH]c1=O	7	0	-2	0	1	.	.
O=C(Nc1nnc(C2CC2)o1)c1ccc(S(=O)(=O)N2CCCc3ccccc32)cc1	4	2	33*	7	13	31*	1
O=C(O)CCN1C(=O)/C(=C\c2cccc(OCC(=O)Nc3ccc(Cl)cc3)c2)SC1=S	7	5	24*	-5	2	7	-3
COCCNC(=O)c1cccc(OC2CCN(C(C)COc3ccccc3)CC2)c1 (stereo not given)	0	0	0	5	0	.	.
CC1CCCCN1S(=O)(=O)c1ccc(C(=O)Nc2nnc(C3=COCCO3)o2)cc1 (stereo not given)	4	1	13	4	-1	.	.
NC(=O)[C@H](Cc1cc2ccccc2s1)NC(=O)[C@@H]1CC2(CC(c3cccc(NC(=O)[C@@H]4CCC(=O)N4)c3)=NO2)CN1C(=O)c1ccccc1 (stereo not given in full)	1	0	1	1	-16	.	.
Cn1c(=S)[nH]c2sc3c(c2c1=O)CCC(C(C)(C)C)C3 (stereo not given)	2	4	1	9	11	.	.
CC(C)CNc1nc(N)c([N+](=O)[O-])c(NCC2CCCO2)n1 (stereo not given)	4	-1	-4	-9	-1	.	.
C#CCOCCOCCOCCNc1nc(N2CCN(C(=O)CCCCCCCCCCNC(=O)[C@H]([C@@H](C)CC)n3cc(CCCCCN)nn3)CC2)nc(N2CCN(C(=O)CCCCCCCCCCNC(=O)[C@@H]([C@H](C)O)n3cc(C)nn3)CC2)n1	9	4	54*	10	-7	41*	0
COc1cccc(N=Nc2c(=O)[nH]n3c(=O)c4c([nH]c23)CCC4)c1	-1	2	20*	-4	-14	16*	0
COc1ccc(Cn2c(O)c(C=Nc3ccccc3C(=O)O)c3ccccc3c2=O)cc1	9	1	7	-1	17	.	.
CCCOc1cc(N)ccc1C(=O)OCCN(CC)CC	8	-2	1	4	8	.	.
COc1ccc(C(=O)CN2CCN(c3cc(C)nc4ccccc34)CC2)cc1	-17	-2	-3	-4	-5	.	.
Cc1cccc(NC(=O)CSc2nc3ccc(NC(=O)CSc4nnnn4-c4ccccc4)cc3s2)c1C	10	1	0	7	45	.	.
CC(=O)N1CCOc2ccc(S(=O)(=O)N(C)c3ccc(C)cc3)cc21	3	2	5	0	0	.	.
CCOC(=O)[C@@H](C)N(Cc1ccc(OC)cc1)S(=O)(=O)N(Cc1ccccc1)[C@H](C(=O)OC)C(C)C	-3	3	-3	.	.	.	.

Assay outcomes (PubChem)
